ChEMBL document CHEMBL1159074, “Inhibitory effect of novel tetrahydropyrimidine-2(1H)-thiones on melanogenesis” (Bioorg Med Chem, 2010)
The source made the active and inactive calls. The rule behind the calls is not given here.

Key:
B16 [1] = experiment: Inhibition of alpha-MSH-induced melanin production in mouse B16 cells after 72 hrs; format: functional, cell-based; details: B16, 72 h
Outline: (§1)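 B16 melanoma cells (ATCC CRL6323) were seeded at 2.5 × 10³ per well and kept at 37 °C under 5% CO₂. They were stimulated with α-MSH for 72 h with compound present. Melanin released into the medium was read by absorbance at 405 nm against a synthetic melanin standard. % inhibition at 10 µM and IC₅₀ are means of 3–5 separate experiments.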

B16 [2] = experiment: Inhibition of alpha-MSH-induced melanin production in mouse B16 cells at 10 uM after 72 hrs; format: functional; details: B16, 72 h; outline: as §1
B16 [3] = experiment: Inhibition of tyrosinase protein biosynthesis in alpha-MSH-induced mouse B16 cells after 48 hrs by Western blot; format: functional, cell-based
Outline: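 B16 cells were stimulated with α-MSH (10 nM) for 48 h with compound present. They were lysed in Tris/NaCl buffer (0.1% SDS, 1% NP-40, protease inhibitors, pH 7.4). Blots were probed overnight at 4 °C with anti-tyrosinase (1:1000), with GAPDH (1:5000) as internal control, then with HRP-conjugated secondary antibody.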

B16 [4] = experiment: Toxicity in alpha-MSH-induced mouse B16 cells assessed as effect on cell viability after 48 hrs by MTT assay; format: cell-based; details: b16, 48 h
[5] = molecular target: T1, Tyrosinase (Mus musculus) (UniProt P11344); experiment: Inhibition of cell free tyrosinase in alpha-MSH-induced mouse B16 cells assessed as effect on Dopa oxidation by spectrophotometry
T1 sequence (whole entry): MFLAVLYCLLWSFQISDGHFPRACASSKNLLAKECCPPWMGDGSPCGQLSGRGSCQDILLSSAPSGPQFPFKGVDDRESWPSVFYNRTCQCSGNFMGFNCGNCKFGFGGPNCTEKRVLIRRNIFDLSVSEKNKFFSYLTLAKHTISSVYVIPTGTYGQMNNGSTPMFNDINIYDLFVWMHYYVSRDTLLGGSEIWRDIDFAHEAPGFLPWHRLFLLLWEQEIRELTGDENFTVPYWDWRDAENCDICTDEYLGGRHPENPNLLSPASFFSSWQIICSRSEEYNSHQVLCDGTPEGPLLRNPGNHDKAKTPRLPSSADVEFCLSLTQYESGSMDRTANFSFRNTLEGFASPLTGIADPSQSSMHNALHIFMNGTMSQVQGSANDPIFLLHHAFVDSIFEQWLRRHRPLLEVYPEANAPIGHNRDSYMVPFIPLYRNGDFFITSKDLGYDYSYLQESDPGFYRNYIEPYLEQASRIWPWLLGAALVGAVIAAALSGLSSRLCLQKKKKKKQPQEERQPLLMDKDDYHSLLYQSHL
Outline: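 Cell-free tyrosinase came from B16 cells stimulated with α-MSH (10 nM). Cells were sonicated on ice in 50 mM sodium phosphate pH 6.8 with 1% Triton X-100 and 1 mM PMSF. The supernatant was dialysed and diluted to 80,000 U/mg protein. Dopa (5 mM), sample and enzyme were mixed in 50 mM phosphate pH 6.8. Dopa oxidation velocity was read spectrophotometrically.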

IC50 (B16 [1]) [µM] | inhibition [5] | Structure (SMILES) | inhibition at 10 µM (B16 [2]) [%] | inhibition (B16 [3]) | Activity (B16 [4])
> 10 |  | S=C1NCCCN1Cc1ccccc1 | 42 |  | 
> 10 |  | S=C1NCCN1Cc1ccccc1 | 35 |  | 
2.1 |  | S=C1NCCCN1CCCc1ccccc1 | > 100 |  | 
2.4 |  | S=C1NCCCN1Cc1ccc(Cl)cc1 | > 100 |  | 
> 10 |  | Cc1ccc(CN2CCNC2=O)cc1 | 14 |  | 
4.2 |  | S=C1NCCN1CCCc1ccccc1 | 63 |  | 
5.1 |  | Cc1ccc(CN2CCCNC2=S)cc1 | 80 |  | 
4.8 |  | Cc1ccc(CN2CCNC2=S)cc1 | 64 |  | 
> 10 |  | CCc1ccc(CN2CCCNC2=O)cc1 | 29 |  | 
> 10 |  | S=C1NCCN1CCc1ccccc1 | 40 |  | 
> 10 |  | CC(C)(C)c1ccc(CN2CCCNC2=O)cc1 | 30 |  | 
1.3 |  | CCc1ccc(CN2CCCNC2=S)cc1 | > 100 |  | 
> 10 |  | O=C1NCCN1Cc1ccccc1 | 7 |  | 

More lines, now with the values behind:

Structure (SMILES) | IC50 (B16 [1]) [µM] | inhibition [5] | inhibition at 10 µM (B16 [2]) [%] | inhibition (B16 [3]) | Activity (B16 [4])
S=C1NCCN1Cc1ccc(Cl)cc1 | 4.3 |  | 79 |  | 
O=C1NCCN1CCc1ccccc1 | > 10 |  | 15 |  | 
COc1ccc(CN2CCCNC2=S)cc1 | 6.1 |  | 60 |  | 
Cc1ccc(CN2CCCNC2=O)cc1 | > 10 |  | 5 |  | 
O=C1NCCCN1Cc1ccccc1 | > 10 |  | 0 |  | 
COc1ccc(CN2CCCNC2=O)cc1 | > 10 |  | 20 |  | 
O=C1NCCN1CCCc1ccccc1 | > 10 |  | 10 |  | 
S=C1NCCCN1CCc1ccccc1 | 2.9 |  | 93 |  | 
OC[C@H]1O[C@@H](Oc2ccc(O)cc2)[C@H](O)[C@@H](O)[C@@H]1O [ARBUTIN] |  |  | > 100 |  | 
O=C1NCCCN1CCc1ccccc1 | > 10 |  | 10 |  | 
O=C1NCCCN1Cc1ccc(Cl)cc1 | > 10 |  | 26 |  | 
O=C1NCCN1Cc1ccc(Cl)cc1 | > 10 |  | 10 |  | 
COc1ccc(CN2CCNC2=S)cc1 | > 10 |  | 31 |  | 
COc1ccc(CN2CCNC2=O)cc1 | > 10 |  | 13 |  | 
O=C1NCCCN1CCCc1ccccc1 | > 10 |  | 10 |  | 
CC(C)(C)c1ccc(CN2CCCNC2=S)cc1 | 0.8 | inactive | > 100 | Active | Non-toxic
